Runt-SMMHC FRET: inhibitors of human RUNX1 Runt domain binding to CBFb-SMMHC | Q01196+Q13951 | Cerulean-Runt/Venus-CBFb-SMMHC FRET ratio 530/480, 1 h | inhibition, % at 20 µM | 220,000 tested, 0.74% active | AID 1434;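 active means mean inhibition across duplicate retests at 20 µM reaching about 50%, limit read from the data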;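 further: inhibitors lower the FRET ratio by blocking Runt binding to CBFb-SMMHC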
Target sequence (Q01196 whole entry, looked up, the tested form may be a part): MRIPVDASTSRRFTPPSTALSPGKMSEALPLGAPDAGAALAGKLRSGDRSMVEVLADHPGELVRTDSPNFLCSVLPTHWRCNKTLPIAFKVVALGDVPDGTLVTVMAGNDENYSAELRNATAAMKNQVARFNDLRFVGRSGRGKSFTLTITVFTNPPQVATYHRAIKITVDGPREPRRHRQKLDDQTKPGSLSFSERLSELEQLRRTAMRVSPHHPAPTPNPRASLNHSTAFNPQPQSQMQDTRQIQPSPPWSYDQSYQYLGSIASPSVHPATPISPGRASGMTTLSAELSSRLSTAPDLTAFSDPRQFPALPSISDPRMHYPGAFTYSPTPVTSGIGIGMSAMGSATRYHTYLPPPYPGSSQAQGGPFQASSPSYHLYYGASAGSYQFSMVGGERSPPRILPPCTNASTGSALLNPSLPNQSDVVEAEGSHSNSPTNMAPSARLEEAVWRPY
Target sequence (Q13951 whole entry, looked up, the tested form may be a part): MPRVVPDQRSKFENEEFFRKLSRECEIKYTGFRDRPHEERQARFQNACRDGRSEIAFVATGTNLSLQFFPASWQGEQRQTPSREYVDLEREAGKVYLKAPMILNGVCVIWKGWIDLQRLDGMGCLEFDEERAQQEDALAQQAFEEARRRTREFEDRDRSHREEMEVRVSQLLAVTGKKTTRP
Rce1 inh: yeast Ras-converting enzyme inhibition. Q03530. yeast membranes, quenched prenylated peptide cleavage fluorescence. calls only. 290,000 tested, 0.27% active. AID 2563;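 active means fall in fluorescence gain of 50% or more versus controls, with final raw signal at or below 3038400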
Runt-CBFb FRET: blocks binding of human RUNX1 Runt domain to CBFb; Q01196+Q13951; Cerulean-Runt/Venus-CBFb FRET ratio 530/480, 1 h; inhibition, % at 20 µM; 220,000 tested, 0.46% active; AID 1496;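 active means inhibition over about 50% at 20 µM in the single-dose screen, limit read from the data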
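Reagent – Venus-CBFb binding partner, 100 nM · Assay system – Cerulean-tagged RUNX1 Runt domain (FRET donor) fusion protein · Input – 100 nM per protein · Incubation – two 1 h room-temperature incubations shielded from light · Measured by – FRET fluorescence · Medium – Tris buffer pH 7.5 with salts and BSA · Benchmarks – unlabeled CBFb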
Vif inh: blocks HIV Vif function | HEK293T cells, Vif self-association by quenched fluorescence, imaging, 24 h | inhibition, % at 7.49 µM | 340,000 tested, 0.35% active | AID 602346; in the data active means inhibition above about 50%, passing the limit was not always enough
RanGTP-Impb inh: inhibitors of RanGTP-importin-beta interaction, primary screen, biochemical, FRET, CFP-Ran, YFP-importin-beta, homogeneous; 300,000 tested, 1.1% active; AID 2216; cell-free CFP-Ran/YFP-importin-beta FRET ratio; inhibition, % (no concentration beside the values);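 active means more than half of the replicate wells show a fall in the fluorescence ratio signal beyond about 16%, limit read from the data, passing the limit was not always enough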
Hits are given with their value; 0 = inactive; ? = inconclusive; - = no result shown; + = active, no number. Shown are actives, neighbours in structure and some others; about 1.7% of the full set was active somewhere.

SMILES	Runt-SMMHC FRET	Rce1 inh	Runt-CBFb FRET	Vif inh	RanGTP-Impb inh
Cc1ccc(-c2cc3nc(C)cc(NCc4ccco4)n3n2)cc1	0	0	0	0	38
CC(=O)N1CCc2c(sc(NC(=O)CS(=O)(=O)c3ccc(F)cc3)c2C(N)=O)C1	-	0	-	-	21
Cc1ccc(C2C(C#N)=C(N)SC(N)=C2C#N)c(C)c1	0	0	0	0	47
O=C(CN(C(=O)c1csnn1)c1ccc(F)cc1)NCc1ccc2c(c1)OCO2	-	0	-	75	0
CCOC(=O)c1c(/N=C/c2ccccc2O)sc2c1CCC2	0	0	0	0	0
COc1ccccc1NC(=O)c1cc(-c2cc(OC)c(OC)c(OC)c2)nc2ccccc12	-	0	-	0	0
COc1ccc(CC(=O)OCC(=O)Nc2ccc(N3CCOCC3)cc2)cc1	0	-	0	81	0
CCC(C)(C)NC(=O)C(c1ccc(C)cc1)N(CC1CCCO1)C(=O)CCC(=O)Nc1ccccn1 (stereo unspecified)	-	-	-	0	0
COc1ccc(OC)c(NC(=O)C2(C)CCN2Cc2ccsc2)c1 (stereo unspecified)	-	-	-	0	-
O=C(CCCCCCC(=O)Nc1ccccc1)NO	-	0	-	151.7	0
COc1ccc(OC)c(COC(=O)c2cc([N+](=O)[O-])ccc2N2CCOCC2)c1	-	-	-	0	-
CCC(=O)NCCNc1nc2cc(C)cc(C)c2cc1C#N	0	0	0	0	0
C=CCC(=O)OCCCCCCOc1ccc(C(=O)O)cc1	0	0	0	0	0
Cc1ccc(N(Cc2ccc(C(=O)NN=C3CCN(C)CC3)cc2)S(C)(=O)=O)cc1C	0	0	0	64	0
Cc1csc2c(N(C)CCO)ncnc12	0	0	0	0	0
NS(=O)(=O)c1ccc(N2N=C(c3ccc(Br)cc3)CC2c2ccc(F)cc2)cc1 (stereo unspecified)	0	0	0	0	23
CN1CCc2c(sc(/N=C/c3cccs3)c2C(N)=O)C1	65	0	81	0	?
COc1ccc(CN(C(=O)c2snc(C(N)=O)c2N)C(C(=O)NC(C)(C)C)c2ccco2)cc1 (stereo unspecified)	0	0	0	0	?
COc1ccc(-c2c3c(cc4ncn(Cc5ccccc5)c24)COC3=O)cc1	-	-	-	0	-
Cc1cccn2c(=O)c3cc(C#N)c(=NC(=O)c4ccncc4)n(CCCOC(C)C)c3nc12	0	0	97	0	140
Brc1cccc(/C=N/Nc2nc(N3CCCCC3)nc(N3CCCCC3)n2)c1	-	0	-	-	0
O=C(O)c1ccc(Cn2cc(C(F)(F)F)ccc2=O)cc1	0	0	0	0	0
COC(=O)CCC(=O)OC1(C)C(=O)C2=COC(c3ccc(OC)cc3)=CC2=C(Br)C1=O (stereo unspecified)	0	0	0	-	0
C=CCNCC(=O)N1N=C(c2ccc3ccccc3c2)CC1c1ccc(OC)cc1 (stereo unspecified)	0	0	0	0	0
C=CCn1c(NC(=O)c2ccccc2Cl)c(C#N)c2nc3ccccc3nc21	86	0	0	0	124
SMILES	Runt-SMMHC FRET	Rce1 inh	Runt-CBFb FRET	Vif inh	RanGTP-Impb inh
CCN(CCCNC(=O)C1CCC(=O)N1Cc1ccccc1Cl)c1cccc(C)c1 (stereo unspecified)	0	0	0	0	0
CCCn1c(=NC(=O)c2ccc3c(c2)OCO3)c(C#N)cc2c(=O)n3cccc(C)c3nc21	67	-	125	-	-
COC(CNC(=O)c1ccc(Cn2c(=S)[nH]c3cc4c(cc3c2=O)OCO4)cc1)OC	0	0	0	0	125
CCCn1c(=N)c(C#N)cc2c(=O)n3ccccc3nc21	76	-	0	0	179
COc1ccc(C)c2sc(NC(=O)C3=COCCO3)nc12	0	+	0	0	0
Cc1cccn2c(=O)c(C=C(C#N)C#N)c(N3CCN(c4ccccc4)CC3)nc12	-	0	-	0	25.0
CCN(CC)CCN1C(=O)C(O)=C(C(=O)c2ccc(C)o2)C1c1ccccn1 (stereo unspecified)	-	-	-	-	29
CN1OCC(S(=O)(=O)c2ccccc2)C1c1ccccc1 (stereo unspecified)	0	0	0	0	35
Cc1cccc(C)c1-n1nnnc1C(c1ccnc2ccccc12)N1CCN(C/C=C/c2ccccc2)CC1 (stereo unspecified)	-	-	-	0	-
NS(=O)(=O)c1ccc(CCNC(=O)C2CCN(C(=O)Nc3ccccc3)CC2)cc1	-	-	-	55	-
NC(N)=Nc1nc(-c2ccccc2)c2ccccc2n1	0	0	0	0	26
CCc1ccc(Nc2nc(N)nc(CSc3nc4ccccc4s3)n2)cc1	0	0	0	-	0
N=c1c(S(=O)(=O)c2ccc(Cl)cc2)cc2c(=O)n3ccccc3nc2n1CCc1ccccc1	-	0	-	0	50.4
Cc1cc(C)cc(Nc2nc(-c3ccc(S(=O)(=O)N4CCCC4)cc3)cs2)c1	0	+	0	0	0
CC(C)CC(=NNC(=O)c1ccncc1)c1cc(Cl)ccc1O	-	-	-	55	-
O=c1c2ccccc2cnn1Cc1nnc(-c2cccs2)o1	-	0	-	0	0
Cn1c(/C=C(\C#N)C(N)=S)ccc1-c1ccc(Br)cc1	92	-	89	0	-
CCOC(=O)C1(Cc2cccc(OC)c2)CCN(Cc2cnc(SC)nc2)CC1	0	0	0	0	68
COc1ccc(NC(=O)CCN2C(=O)C3CC=CCC3C2=O)cc1S(=O)(=O)N1CCCCC1 (stereo unspecified)	-	-	-	72.9	-
COC(=O)c1c(NC(=O)c2ccc(S(=O)(=O)N3CCOCC3)cc2)sc2c1CCN(C)C2	0	-	0	-	-
Cc1ccc(-n2nc3c(c2NC(=O)CC(C)C)CS(=O)(=O)C3)c(C)c1	-	0	-	0	0
O=C(C[n+]1cc2ccccc2c2ccccc21)c1ccccc1	0	+	0	0	0
COC(=O)C1CCCCN1C(=O)c1cc(COc2cccc3cccnc23)on1 (stereo unspecified)	-	0	-	-	0
CCCn1c(=N)c(C#N)cc2c(=O)n3cccc(C)c3nc21	-	0	-	-	148
COc1ccc(C(C)(NC(C)=O)c2nc(-c3ccccc3OC)cs2)cc1 (stereo unspecified)	-	-	-	0	-
SMILES	Runt-SMMHC FRET	Rce1 inh	Runt-CBFb FRET	Vif inh	RanGTP-Impb inh
O=C(c1ccccc1)c1cnc[nH]1	0	0	0	0	0
Cc1ccsc1C(=O)N1CCC1(C)C(=O)Nc1ccc2c(c1)OCCO2 (stereo unspecified)	-	-	-	0	-
Cc1cc(/C=C2/C(=O)N(C)C(=S)N2C)ccc1N1CCCC1	0	0	0	0	0
Cc1cc(C)c(OCC(=O)NCC2COc3ccccc3O2)c(C)c1 (stereo unspecified)	-	-	-	0	-
CN1C(=O)N(C)c2ccc(C=O)c3cccc1c23	92	0	59	0	0
COc1ccc(CCn2c(N)c(C#N)c3nc4ccccc4nc32)cc1OC	0	0	0	0	0
COc1ccccc1Cn1c(C(C)C)nc2ccccc21	0	0	0	0	0
Cc1ccc(N2C(=O)[C@@H]3[C@H](C2=O)C2c4ccccc4C=CN2[C@@H]3C(=O)c2ccco2)cc1 (stereo partly specified)	0	-	0	0	-
Cc1cc(C)nc(SCC(=O)c2ccc(F)cc2)n1	-	-	-	0	0
Oc1ccc(CCNc2c3ccccc3nc3ccccc23)cc1O	-	0	-	0	103
COc1ccc(N2CCN(c3nc4c(C)cccn4c(=O)c3C=C(C#N)C#N)CC2)cc1	-	0	-	0	0
CCOC(OCC)c1nc(N)[nH]c(=O)c1CCCCc1ccccc1	-	-	-	0	-
Cc1c(CC(=O)O)c(=O)oc2c(C)c3occ(-c4ccccc4)c3cc12	-	0	-	0	19.3
